Experimental data: ChEMBL document CHEMBL1817608, “Synthesis and anti-inflammatory effects of a series of novel 7-hydroxycoumarin derivatives” (Eur J Med Chem, 2011)

Key:
[1] = system: J774; assay: Cytotoxicity against mouse J774 cells at 100 uM by XTT assay; format: cell-based; conditions: j774, 100 µM
Procedure, shortened: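 Confluent J774 monolayers were exposed to compound under the same conditions as the anti-inflammatory assays. Viability was read as mitochondrial dehydrogenase reduction of XTT to formazan.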

[2] = system: J774; assay: Antiinflammatory activity in mouse J774 cells assessed as inhibition of LPS-induced NO production at 10 uM by Griess reaction; format: functional
Procedure, shortened: (§1)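 Confluent J774 macrophages, grown 72 h in 24-well plates, were stimulated with LPS in fresh medium containing compound. Nitrite was quantified against a sodium nitrite standard. Results were given as % inhibition versus LPS alone, mean ± S.E.M.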

[3] = system: J774; assay: Inhibition of LPS-stimulated iNOS protein expression in mouse J774 cells at 100 uM by Western blot analysis
[4] = system: J774; assay: Antiinflammatory activity in mouse J774 cells assessed as inhibition of LPS-induced COX-2 protein expression at 100 uM by Western blot
[5] = system: J774; assay: Inhibition of LPS-stimulated IL-6 production in mouse J774 cells at 100 uM by ELISA
[6] = system: J774; assay: Inhibition of LPS-stimulated IL-6 production in mouse J774 cells at 10 uM by ELISA
[7] = system: J774; assay: Antiinflammatory activity in mouse J774 cells assessed as inhibition of LPS-induced COX-2 protein expression at 10 uM by Western blot
[8] = system: J774; assay: Inhibition of LPS-stimulated iNOS protein expression in mouse J774 cells at 10 uM by Western blot analysis
[9] = system: J774; assay: Antiinflammatory activity in mouse J774 cells assessed as inhibition of LPS-induced NO production at 100 uM by Griess reaction; format: functional; procedure, shortened: as §1
[10] = target: Transcription factor p65 (Mus musculus) (UniProt Q04207); assay: Inhibition of NF-kB p65 nuclear translocation in LPS-stimulated mouse J774 cells by Western blot analysis; format: cell-based; conditions: concentration not given here
Sequence of Transcription factor p65 (Mus musculus) (Q04207 whole entry): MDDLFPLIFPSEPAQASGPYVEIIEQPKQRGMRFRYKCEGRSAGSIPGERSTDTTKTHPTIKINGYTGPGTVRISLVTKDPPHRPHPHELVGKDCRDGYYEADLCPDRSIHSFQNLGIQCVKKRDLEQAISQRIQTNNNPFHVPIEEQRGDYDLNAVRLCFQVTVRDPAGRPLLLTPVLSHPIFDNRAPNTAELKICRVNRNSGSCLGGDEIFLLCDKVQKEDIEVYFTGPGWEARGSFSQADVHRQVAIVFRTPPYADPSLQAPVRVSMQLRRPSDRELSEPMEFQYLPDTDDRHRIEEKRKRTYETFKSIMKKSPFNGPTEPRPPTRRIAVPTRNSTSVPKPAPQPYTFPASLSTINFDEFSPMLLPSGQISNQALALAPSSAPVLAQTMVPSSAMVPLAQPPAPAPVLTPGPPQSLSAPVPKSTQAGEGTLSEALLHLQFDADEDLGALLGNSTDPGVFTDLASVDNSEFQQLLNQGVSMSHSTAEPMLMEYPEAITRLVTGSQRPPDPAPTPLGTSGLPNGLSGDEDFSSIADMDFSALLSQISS
Procedure, shortened: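 Nuclear extracts were prepared from LPS-treated J774 cells using hypotonic buffer A followed by high-salt buffer C (420 mM NaCl). Extract protein (20 µg) was run on 10% SDS-PAGE, blotted, and probed with anti-NF-κB p65 antibody, then detected by chemiluminescence.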

[11] = system: J774; assay: Inhibition of LPS-stimulated iNOS mRNA expression in mouse J774 cells by RT-PCR analysis; format: functional
Procedure, shortened: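 J774 cells were incubated for 3 h with LPS plus compound. Total RNA was extracted and reverse-transcribed, then run by real-time PCR for 40 cycles (95 °C 15 s / 60 °C 1 min), in duplicate. iNOS mRNA was quantified from a standard curve built with LPS-stimulated J774 RNA and normalised to GAPDH.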

[12] = target: Transcription factor p65 (Mus musculus) (UniProt Q04207); assay: Inhibition of NF-kB p65 nuclear translocation in LPS-stimulated mouse J774 cells at 100 uM by Western blot analysis; format: cell-based
Procedure, shortened: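 J774 murine macrophages were grown in DMEM glutamax-I with 10% heat-inactivated FBS and antibiotics for 72 h to confluence, then given compound with LPS in fresh medium. Nuclear extracts were made by hypotonic lysis followed by high-salt extraction of the nuclei. 20 µg protein was run on 10% SDS-PAGE and blotted onto nitrocellulose. Blots were probed with anti-p65 and an HRP secondary antibody, and chemiluminescence was quantified. Results are mean ± SEM.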

`CCCc1cc(=O)oc2c(OC)c(O)ccc12` was tested, and the Activity [1] was “Non-toxic”, the inhibition at 10 µM [2] was 57% and the inhibition at 100 µM [3] was 74.6%. It also gave an inhibition at 100 µM [4] of 8.6%, an inhibition at 100 µM [5] of 73.4% and an inhibition at 10 µM [6] of 11%. The inhibition at 10 µM [7] was -38.9%, the inhibition at 10 µM [8] was 13.4% and the inhibition at 100 µM [9] was 83.7%.

In the case of `Cc1cc(=O)oc2c(C)c(O)ccc12`, the Activity [1] is reported as “Non-toxic”, the inhibition at 10 µM [2] is reported as 17.3% and the inhibition at 100 µM [3] is reported as 61.4%. It also gave an inhibition at 100 µM [4] of 7.8%, an inhibition at 100 µM [5] of 82.8% and an inhibition at 10 µM [6] of 17.5%. The inhibition at 10 µM [7] was 2.3%, the inhibition at 10 µM [8] was 20.1% and the inhibition at 100 µM [9] was 65.7%.

For `Cc1cc(O)cc2oc(=O)ccc12`, the Activity [1] was “Non-toxic”, the inhibition at 10 µM [2] was 9.2% and the inhibition at 100 µM [3] was 86.2%. For the same molecule, the inhibition at 100 µM [4] was -60.4%, the inhibition at 100 µM [5] was 4.2% and the inhibition at 10 µM [7] was -44.1%. It also gave an inhibition at 10 µM [8] of 2.7% and an inhibition at 100 µM [9] of 80%.

In the case of `COc1c(O)ccc2c(-c3ccccc3)cc(=O)oc12`, the Activity [1] is reported as “Non-toxic”, the inhibition at 10 µM [2] is reported as 71.5% and the inhibition at 100 µM [3] is reported as 84.6%. For the same molecule, the inhibition at 100 µM [4] was -34.7%, the inhibition at 100 µM [5] was 46.9% and the inhibition at 10 µM [7] was -59.1%. The inhibition at 10 µM [8] was 55.9% and the inhibition at 100 µM [9] was 81.8%.

`Cc1c(C)c2c(C)cc(O)cc2oc1=O` was tested, and the Activity [1] was “Non-toxic”, the inhibition at 10 µM [2] was 51.8% and the inhibition at 100 µM [3] was 94.7%. For the same molecule, the inhibition [10] was 65%, the inhibition at 100 µM [4] was 11.1% and the inhibition at 100 µM [5] was 92.2%. For the same molecule, the “inhibition (INH)” value [11] was 50%, the inhibition at 10 µM [7] was -31.7% and the inhibition at 10 µM [8] was 49.6%. It also gave an inhibition at 100 µM [9] of 92.4%.

Molecule `S=C(S)N1CCCC1` [PYRROLIDINE DITHIOCARBAMATE] has an inhibition at 100 µM [3] of 97% and an inhibition [12] of 95%.

`CCCc1cc(=O)oc2cc(O)cc(C)c12` was tested, and the Activity [1] was “Non-toxic”, the inhibition at 10 µM [2] was 38.5% and the inhibition at 100 µM [3] was 87.8%. It also gave an inhibition at 100 µM [4] of -45.6%, an inhibition at 100 µM [5] of 54.3% and an inhibition at 10 µM [6] of 12.2%. For the same molecule, the inhibition at 10 µM [7] was -6.8%, the inhibition at 10 µM [8] was 7.8% and the inhibition at 100 µM [9] was 62.5%.

For `Cc1cc(=O)oc2cc(O)ccc12` [HYMECROMONE], the Activity [1] was “Non-toxic”, the inhibition at 10 µM [2] was -14.2% and the inhibition at 100 µM [3] was 61.8%. The inhibition at 100 µM [4] was 22.7%, the inhibition at 100 µM [5] was 44.1% and the inhibition at 10 µM [6] was 4.6%. For the same molecule, the inhibition at 10 µM [7] was 3.2%, the inhibition at 10 µM [8] was 22.1% and the inhibition at 100 µM [9] was 42.9%.

For `COc1c(O)ccc2c(C)c(F)c(=O)oc12`, the Activity [1] was “Non-toxic”, the inhibition at 10 µM [2] was 15.8% and the inhibition at 100 µM [3] was 86.2%. The inhibition at 100 µM [4] was -36.8%, the inhibition at 100 µM [5] was 14.8% and the inhibition at 10 µM [6] was 10.7%. For the same molecule, the inhibition at 10 µM [7] was -15.4%, the inhibition at 10 µM [8] was 2.7% and the inhibition at 100 µM [9] was 50.2%.

In the case of `Cc1c(C)c2ccc(O)cc2oc1=O`, the Activity [1] is reported as “Non-toxic”, the inhibition at 10 µM [2] is reported as 37.6% and the inhibition at 100 µM [3] is reported as 85.5%. The inhibition [10] was 65%, the inhibition at 100 µM [4] was 3.7% and the inhibition at 100 µM [5] was 85.7%. For the same molecule, the “inhibition (INH)” value [11] was 50%, the inhibition at 10 µM [6] was 16.7% and the inhibition at 10 µM [7] was -57.7%. For the same molecule, the inhibition at 10 µM [8] was 28.6% and the inhibition at 100 µM [9] was 88.9%.

With `O=c1cc(-c2ccccc2F)c2ccc(O)cc2o1` the Activity [1] was “Non-toxic”, the inhibition at 10 µM [2] was 50.4% and the inhibition at 100 µM [3] was 95.4%. It also gave an inhibition at 100 µM [4] of -16.6%, an inhibition at 100 µM [5] of 92.7% and an inhibition at 10 µM [6] of 0.3%. For the same molecule, the inhibition at 10 µM [7] was -34.7%, the inhibition at 10 µM [8] was 48.8% and the inhibition at 100 µM [9] was 87.5%.

For `O=c1cc(-c2ccccc2)c2ccc(O)cc2o1`, the Activity [1] was “Non-toxic”, the inhibition at 10 µM [2] was 54.8% and the inhibition at 100 µM [3] was 93%. It also gave an inhibition at 100 µM [4] of -0.4%, an inhibition at 100 µM [5] of 95.7% and an inhibition at 10 µM [7] of -47.1%. For the same molecule, the inhibition at 10 µM [8] was 46.5% and the inhibition at 100 µM [9] was 85%.

In the case of `CCc1c(C)c2ccc(O)cc2oc1=O`, the Activity [1] is reported as “Non-toxic”, the inhibition at 10 µM [2] is reported as 43.3% and the inhibition at 100 µM [3] is reported as 91%. The inhibition [10] was 65%, the inhibition at 100 µM [4] was -73.2% and the “inhibition (INH)” value [11] was 50%. The inhibition at 10 µM [6] was 27.9%, the inhibition at 10 µM [7] was -29.9% and the inhibition at 10 µM [8] was 7.5%. The inhibition at 100 µM [9] was 92.3%.

With `O=c1ccc2ccc(O)cc2o1` [UMBELLIFERONE] the Activity [1] was “Non-toxic”, the inhibition at 10 µM [2] was 5.5% and the inhibition at 100 µM [3] was 47.2%. The inhibition at 100 µM [4] was -20.4%, the inhibition at 100 µM [5] was 34.1% and the inhibition at 10 µM [6] was 3.2%. For the same molecule, the inhibition at 10 µM [7] was -17.2%, the inhibition at 10 µM [8] was 10% and the inhibition at 100 µM [9] was 64.4%.

For `Cc1c(F)c(=O)oc2cc(O)ccc12`, the Activity [1] was “Non-toxic”, the inhibition at 10 µM [2] was 7.4% and the inhibition at 100 µM [3] was 53%. For the same molecule, the inhibition at 100 µM [4] was -25.1%, the inhibition at 100 µM [5] was 38.1% and the inhibition at 10 µM [6] was 21.2%. The inhibition at 10 µM [7] was -2.2%, the inhibition at 10 µM [8] was 46.5% and the inhibition at 100 µM [9] was 62.8%.

In the case of `Cc1cc(O)cc2oc(=O)cc(C)c12`, the Activity [1] is reported as “Non-toxic”, the inhibition at 10 µM [2] is reported as -8.6% and the inhibition at 100 µM [3] is reported as 74.3%. It also gave an inhibition at 100 µM [4] of -17.5%, an inhibition at 100 µM [5] of 66.4% and an inhibition at 10 µM [6] of 14.5%. It also gave an inhibition at 10 µM [7] of -14.8%, an inhibition at 10 µM [8] of -19.7% and an inhibition at 100 µM [9] of 71%.

`CCCc1cc(=O)oc2cc(O)ccc12` was tested, and the Activity [1] was “Non-toxic”, the inhibition at 10 µM [2] was 25.3% and the inhibition at 100 µM [3] was 89.7%. For the same molecule, the inhibition at 100 µM [4] was 25%, the inhibition at 100 µM [5] was 88.9% and the inhibition at 10 µM [6] was 25.4%. For the same molecule, the inhibition at 10 µM [7] was -11.1%, the inhibition at 10 µM [8] was 25.3% and the inhibition at 100 µM [9] was 67.6%.

For `CCc1c(C)c2ccc(O)c(C)c2oc1=O`, the Activity [1] was “Non-toxic”, the inhibition at 10 µM [2] was 46.5% and the inhibition at 100 µM [3] was 65.2%. For the same molecule, the inhibition at 100 µM [4] was 21%, the inhibition at 100 µM [5] was 94.9% and the inhibition at 10 µM [6] was 26.1%. The inhibition at 10 µM [7] was -36.8%, the inhibition at 10 µM [8] was 18.9% and the inhibition at 100 µM [9] was 87%.
